Reference: ChEMBL document CHEMBL4152188, “Design, synthesis and biological evaluation of C(4) substituted monobactams as antibacterial agents against multidrug-resistant Gram-negative bacteria” (Eur J Med Chem, 2018)

How the values were obtained:
Assay type in all cases: functional
Klebsiella pneumoniae [1] = assay: Selectivity index, ratio of MIC for against KPC-2 producing Klebsiella pneumoniae isolate 212423 to MIC for against KPC-2 producing Klebsiella pneumoniae isolate 212423 in presence of BPL
Pseudomonas aeruginosa [2] = assay: Antibacterial activity against IMP-4 producing Pseudomonas aeruginosa isolate 212886 after 18 hrs by CLSI broth microdilution method; conditions: isolate 212886, 18 h
Escherichia coli [3] = assay: Antibacterial activity against extended-spectrum beta-lactamase producing Escherichia coli isolate 209285 after 18 hrs in presence of BPL by CLSI broth microdilution method; conditions: isolate 209285, 18 h
Outline: (§1)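 CLSI broth microdilution against clinical isolates (ESBL E. coli, KPC-2 MDR K. pneumoniae, IMP-4 MDR P. aeruginosa; five per species). Iron limitation: Mueller-Hinton broth supplemented with 16 mg/liter 2,2'-bipyridyl to complex iron and induce iron uptake systems. Read-out: MIC.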

Klebsiella pneumoniae [4] = assay: Antibacterial activity against KPC-2 producing Klebsiella pneumoniae isolate 212229 after 18 hrs in presence of BPL by CLSI broth microdilution method; conditions: isolate 212229, 18 h; outline: as §1
Pseudomonas aeruginosa [5] = assay: Selectivity index, ratio of MIC for against IMP-4 producing Pseudomonas aeruginosa isolate 207272 to MIC for against IMP-4 producing Pseudomonas aeruginosa isolate 207272 in presence of BPL
Pseudomonas aeruginosa [6] = assay: Selectivity index, ratio of MIC for against IMP-4 producing Pseudomonas aeruginosa isolate 209321 to MIC for against IMP-4 producing Pseudomonas aeruginosa isolate 209321 in presence of BPL
Escherichia coli [7] = assay: Antibacterial activity against extended-spectrum beta-lactamase producing Escherichia coli isolate 106342 after 18 hrs by CLSI broth microdilution method; conditions: isolate 106342, 18 h
Pseudomonas aeruginosa [8] = assay: Antibacterial activity against IMP-4 producing Pseudomonas aeruginosa isolate 207272 after 18 hrs by CLSI broth microdilution method; conditions: isolate 207272, 18 h
Pseudomonas aeruginosa [9] = assay: Antibacterial activity against IMP-4 producing Pseudomonas aeruginosa isolate 209471 after 18 hrs by CLSI broth microdilution method; conditions: isolate 209471, 18 h
Escherichia coli [10] = assay: Antibacterial activity against extended-spectrum beta-lactamase producing Escherichia coli isolate 209285 after 18 hrs by CLSI broth microdilution method; conditions: isolate 209285, 18 h
Pseudomonas aeruginosa [11] = assay: Antibacterial activity against IMP-4 producing Pseudomonas aeruginosa isolate 208247 after 18 hrs in presence of BPL by CLSI broth microdilution method; conditions: isolate 208247, 18 h; outline: as §1
Escherichia coli [12] = assay: Selectivity index, ratio of MIC for against extended-spectrum beta-lactamase producing Escherichia coli isolate 212648 to MIC for extended-spectrum beta-lactamase producing Escherichia coli isolate 212648 in presence of BPL
Escherichia coli [13] = assay: Selectivity index, ratio of MIC for against extended-spectrum beta-lactamase producing Escherichia coli isolate 209285 to MIC for extended-spectrum beta-lactamase producing Escherichia coli isolate 209285 in presence of BPL
Pseudomonas aeruginosa [14] = assay: Selectivity index, ratio of MIC for against IMP-4 producing Pseudomonas aeruginosa isolate 208247 to MIC for against IMP-4 producing Pseudomonas aeruginosa isolate 208247 in presence of BPL
Klebsiella pneumoniae [15] = assay: Antibacterial activity against KPC-2 producing Klebsiella pneumoniae isolate 209632 after 18 hrs in presence of BPL by CLSI broth microdilution method; conditions: isolate 209632, 18 h; outline: as §1
Klebsiella pneumoniae [16] = assay: Antibacterial activity against KPC-2 producing Klebsiella pneumoniae isolate 212232 after 18 hrs by CLSI broth microdilution method; conditions: isolate 212232, 18 h
Klebsiella pneumoniae [17] = assay: Antibacterial activity against KPC-2 producing Klebsiella pneumoniae isolate 209735 after 18 hrs in presence of BPL by CLSI broth microdilution method; conditions: isolate 209735, 18 h; outline: as §1
Klebsiella pneumoniae [18] = assay: Antibacterial activity against KPC-2 producing Klebsiella pneumoniae isolate 209632 after 18 hrs by CLSI broth microdilution method; conditions: isolate 209632, 18 h
Escherichia coli [19] = assay: Antibacterial activity against extended-spectrum beta-lactamase producing Escherichia coli isolate 208687 after 18 hrs by CLSI broth microdilution method; conditions: isolate 208687, 18 h
Klebsiella pneumoniae [20] = assay: Selectivity index, ratio of MIC for against KPC-2 producing Klebsiella pneumoniae isolate 209632 to MIC for against KPC-2 producing Klebsiella pneumoniae isolate 209632 in presence of BPL
Escherichia coli [21] = assay: Antibacterial activity against extended-spectrum beta-lactamase producing Escherichia coli isolate 106342 after 18 hrs in presence of BPL by CLSI broth microdilution method; conditions: isolate 106342, 18 h; outline: as §1
Klebsiella pneumoniae [22] = assay: Antibacterial activity against KPC-2 producing Klebsiella pneumoniae isolate 212423 after 18 hrs in presence of BPL by CLSI broth microdilution method; conditions: isolate 212423, 18 h; outline: as §1
Pseudomonas aeruginosa [23] = assay: Antibacterial activity against IMP-4 producing Pseudomonas aeruginosa isolate 212886 after 18 hrs in presence of BPL by CLSI broth microdilution method; conditions: isolate 212886, 18 h; outline: as §1
Pseudomonas aeruginosa [24] = assay: Antibacterial activity against IMP-4 producing Pseudomonas aeruginosa isolate 209321 after 18 hrs by CLSI broth microdilution method; conditions: isolate 209321, 18 h
Klebsiella pneumoniae [25] = assay: Selectivity index, ratio of MIC for against KPC-2 producing Klebsiella pneumoniae isolate 212232 to MIC for against KPC-2 producing Klebsiella pneumoniae isolate 212232 in presence of BPL
Klebsiella pneumoniae [26] = assay: Antibacterial activity against KPC-2 producing Klebsiella pneumoniae isolate 209735 after 18 hrs by CLSI broth microdilution method; conditions: isolate 209735, 18 h
Klebsiella pneumoniae [27] = assay: Selectivity index, ratio of MIC for against KPC-2 producing Klebsiella pneumoniae isolate 209735 to MIC for against KPC-2 producing Klebsiella pneumoniae isolate 209735 in presence of BPL
Klebsiella pneumoniae [28] = assay: Antibacterial activity against KPC-2 producing Klebsiella pneumoniae isolate 212423 after 18 hrs by CLSI broth microdilution method; conditions: isolate 212423, 18 h
Klebsiella pneumoniae [29] = assay: Antibacterial activity against KPC-2 producing Klebsiella pneumoniae isolate 212229 after 18 hrs by CLSI broth microdilution method; conditions: isolate 212229, 18 h
Escherichia coli [30] = assay: Selectivity index, ratio of MIC for against extended-spectrum beta-lactamase producing Escherichia coli isolate 106342 to MIC for extended-spectrum beta-lactamase producing Escherichia coli isolate 106342 in presence of BPL
Escherichia coli [31] = assay: Antibacterial activity against Escherichia coli isolate 210737 after 18 hrs in presence of BPL by CLSI broth microdilution method; conditions: isolate 210737, 18 h; outline: as §1
Pseudomonas aeruginosa [32] = assay: Antibacterial activity against IMP-4 producing Pseudomonas aeruginosa isolate 207272 after 18 hrs in presence of BPL by CLSI broth microdilution method; conditions: isolate 207272, 18 h; outline: as §1
Klebsiella pneumoniae [33] = assay: Antibacterial activity against KPC-2 producing Klebsiella pneumoniae isolate 212232 after 18 hrs in presence of BPL by CLSI broth microdilution method; conditions: isolate 212232, 18 h; outline: as §1
Escherichia coli [34] = assay: Antibacterial activity against extended-spectrum beta-lactamase producing Escherichia coli isolate 212648 after 18 hrs by CLSI broth microdilution method; conditions: isolate 212648, 18 h
Pseudomonas aeruginosa [35] = assay: Antibacterial activity against IMP-4 producing Pseudomonas aeruginosa isolate 209471 after 18 hrs in presence of BPL by CLSI broth microdilution method; conditions: isolate 209471, 18 h; outline: as §1
Escherichia coli [36] = assay: Selectivity index, ratio of MIC for against Escherichia coli isolate 210737 to MIC for Escherichia coli isolate 210737 in presence of BPL
Escherichia coli [37] = assay: Antibacterial activity against extended-spectrum beta-lactamase producing Escherichia coli isolate 212648 after 18 hrs in presence of BPL by CLSI broth microdilution method; conditions: isolate 212648, 18 h; outline: as §1
Pseudomonas aeruginosa [38] = assay: Selectivity index, ratio of MIC for against IMP-4 producing Pseudomonas aeruginosa isolate 212886 to MIC for against IMP-4 producing Pseudomonas aeruginosa isolate 212886 in presence of BPL
Klebsiella pneumoniae [39] = assay: Selectivity index, ratio of MIC for against KPC-2 producing Klebsiella pneumoniae isolate 212229 to MIC for against KPC-2 producing Klebsiella pneumoniae isolate 212229 in presence of BPL
Escherichia coli [40] = assay: Antibacterial activity against extended-spectrum beta-lactamase producing Escherichia coli isolate 208687 after 18 hrs in presence of BPL by CLSI broth microdilution method; conditions: isolate 208687, 18 h; outline: as §1
Pseudomonas aeruginosa [41] = assay: Antibacterial activity against IMP-4 producing Pseudomonas aeruginosa isolate 208247 after 18 hrs by CLSI broth microdilution method; conditions: isolate 208247, 18 h
Escherichia coli [42] = assay: Antibacterial activity against Escherichia coli isolate 210737 after 18 hrs by CLSI broth microdilution method; conditions: isolate 210737, 18 h
Pseudomonas aeruginosa [43] = assay: Antibacterial activity against IMP-4 producing Pseudomonas aeruginosa isolate 209321 after 18 hrs in presence of BPL by CLSI broth microdilution method; conditions: isolate 209321, 18 h; outline: as §1
Pseudomonas aeruginosa [44] = assay: Selectivity index, ratio of MIC for against IMP-4 producing Pseudomonas aeruginosa isolate 209471 to MIC for against IMP-4 producing Pseudomonas aeruginosa isolate 209471 in presence of BPL
Escherichia coli [45] = assay: Selectivity index, ratio of MIC for against extended-spectrum beta-lactamase producing Escherichia coli isolate 208687 to MIC for extended-spectrum beta-lactamase producing Escherichia coli isolate 208687 in presence of BPL

CC(C)C(O/N=C(\C(=O)N[C@@H]1C(=O)N(S(=O)(=O)O)[C@@H]1COC(=O)c1ccc(O)c(O)c1Cl)c1csc(N)n1)c1cc(=O)c(O)cn1O (stereo not given in full)
8: Selectivity Index (Klebsiella pneumoniae [20]) | Selectivity Index (Klebsiella pneumoniae [25]) | Selectivity Index (Klebsiella pneumoniae [27]) | Selectivity Index (Klebsiella pneumoniae [39])
4 µg/mL: MIC (Klebsiella pneumoniae [4]) | MIC (Klebsiella pneumoniae [15]) | MIC (Klebsiella pneumoniae [17]) | MIC (Klebsiella pneumoniae [22]) | MIC (Klebsiella pneumoniae [33])
64 µg/mL: MIC (Pseudomonas aeruginosa [9]) | MIC (Pseudomonas aeruginosa [24]) | MIC (Pseudomonas aeruginosa [35])
1: Selectivity Index (Escherichia coli [13]) | Selectivity Index (Pseudomonas aeruginosa [44])
1 - 2: Selectivity Index (Pseudomonas aeruginosa [5]) | Selectivity Index (Pseudomonas aeruginosa [14]) | Selectivity Index (Escherichia coli [36]) | Selectivity Index (Pseudomonas aeruginosa [38])
32 µg/mL: MIC (Escherichia coli [3]) | MIC (Escherichia coli [10]) | MIC (Klebsiella pneumoniae [16]) | MIC (Klebsiella pneumoniae [18]) | MIC (Escherichia coli [19]) | MIC (Klebsiella pneumoniae [26]) | MIC (Klebsiella pneumoniae [29]) | MIC (Escherichia coli [34]) | MIC (Pseudomonas aeruginosa [43])
4: Selectivity Index (Klebsiella pneumoniae [1])
8 µg/mL: MIC (Escherichia coli [21])
> 64 µg/mL: MIC (Pseudomonas aeruginosa [2]) | MIC (Pseudomonas aeruginosa [8]) | MIC (Pseudomonas aeruginosa [11]) | MIC (Pseudomonas aeruginosa [23]) | MIC (Escherichia coli [31]) | MIC (Pseudomonas aeruginosa [32]) | MIC (Pseudomonas aeruginosa [41]) | MIC (Escherichia coli [42])
16 µg/mL: MIC (Escherichia coli [7]) | MIC (Klebsiella pneumoniae [28]) | MIC (Escherichia coli [37]) | MIC (Escherichia coli [40])
2: Selectivity Index (Pseudomonas aeruginosa [6]) | Selectivity Index (Escherichia coli [12]) | Selectivity Index (Escherichia coli [30]) | Selectivity Index (Escherichia coli [45])

CC(C)C(O/N=C(\C(=O)NC1C(=O)N(S(=O)(=O)O)C12CCC2)c1csc(N)n1)c1cc(=O)c(O)cn1O (stereo not given)
1: Selectivity Index (Pseudomonas aeruginosa [5]) | Selectivity Index (Pseudomonas aeruginosa [14]) | Selectivity Index (Pseudomonas aeruginosa [38]) | Selectivity Index (Pseudomonas aeruginosa [44])
4: Selectivity Index (Klebsiella pneumoniae [39])
0.5 µg/mL: MIC (Escherichia coli [31]) | MIC (Escherichia coli [40])
> 64 µg/mL: MIC (Klebsiella pneumoniae [18]) | MIC (Klebsiella pneumoniae [26]) | MIC (Klebsiella pneumoniae [28])
32 µg/mL: MIC (Pseudomonas aeruginosa [8]) | MIC (Pseudomonas aeruginosa [9]) | MIC (Pseudomonas aeruginosa [24]) | MIC (Klebsiella pneumoniae [29]) | MIC (Pseudomonas aeruginosa [32]) | MIC (Pseudomonas aeruginosa [35])
>8: Selectivity Index (Klebsiella pneumoniae [1]) | Selectivity Index (Klebsiella pneumoniae [27])
2: Selectivity Index (Pseudomonas aeruginosa [6]) | Selectivity Index (Escherichia coli [12]) | Selectivity Index (Escherichia coli [13]) | Selectivity Index (Klebsiella pneumoniae [25]) | Selectivity Index (Escherichia coli [30]) | Selectivity Index (Escherichia coli [45])
>4: Selectivity Index (Klebsiella pneumoniae [20])
16 µg/mL: MIC (Pseudomonas aeruginosa [2]) | MIC (Pseudomonas aeruginosa [11]) | MIC (Klebsiella pneumoniae [15]) | MIC (Pseudomonas aeruginosa [23]) | MIC (Pseudomonas aeruginosa [41]) | MIC (Pseudomonas aeruginosa [43])
8: Selectivity Index (Escherichia coli [36])
2 µg/mL: MIC (Escherichia coli [3]) | MIC (Escherichia coli [7]) | MIC (Escherichia coli [34])
8 µg/mL: MIC (Klebsiella pneumoniae [4]) | MIC (Klebsiella pneumoniae [16]) | MIC (Klebsiella pneumoniae [17]) | MIC (Klebsiella pneumoniae [22])
4 µg/mL: MIC (Escherichia coli [10]) | MIC (Klebsiella pneumoniae [33]) | MIC (Escherichia coli [42])
1 µg/mL: MIC (Escherichia coli [19]) | MIC (Escherichia coli [21]) | MIC (Escherichia coli [37])
